# Laboratory results published in ChEMBL document CHEMBL5357066, “Development of Novel Membrane Disrupting Lipoguanidine Compounds Sensitizing Gram-Negative Bacteria to Antibiotics” (ACS Med Chem Lett, 2024).
# Test system: Klebsiella pneumoniae
# Test: Synergistic antibacterial activity against […] Klebsiella pneumoniae M6 assessed as rifampicin MIC at <=0.25 times MIC incubated for overnight by microbroth dilution checkerboard assay
# Assay type: functional
# Settings: not given
# In short: (§1)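 Checkerboard run under the MIC conditions (TSB, overnight, 37 °C). Antibiotic and lipoguanidine 2-fold series were combined on one plate before bacteria were added. Growth/no-growth was scored as for the MIC (<0.1 OD600). Single-agent MICs were measured on the same plates. Three independent repeats were done.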
row,SMILES,MIC
1,CCCCCCCCCCCCCCCCNC(=N)NCCCCN,0.25 µg/mL

# Test system: Klebsiella pneumoniae
# Test: Synergistic antibacterial activity against Klebsiella pneumoniae NCTC 13368 assessed as rifampicin MIC at <=0.25 times MIC incubated for overnight by microbroth dilution checkerboard assay
# Assay type: functional
# Settings: not given
# In short: (§2)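 Checkerboard microdilution under MIC conditions (TSB, overnight, 37 °C). Two-fold series of each agent were combined on one plate before bacteria were added, and single-agent MICs were measured on the same plate. FIC = sum of combination MIC/alone MIC for each agent, taken from the most synergistic well. Three independent repeats, mean ± SD. ≤0.5 was taken as strong synergy and 0.5–<1 as weak.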
row,SMILES,MIC
1,CCCCCCCCCCCCCCCCNC(=N)NCCCCN,2 µg/mL

# Test system: Pseudomonas aeruginosa
# Test: Synergistic antibacterial activity against Pseudomonas aeruginosa PAO1 assessed as fold change in rifampicin MIC at <=0.25 times MIC incubated for overnight by microbroth dilution checkerboard assay relative to rifampicin alone
# Assay type: functional
# Settings: not given
# In short: (§3)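 Checkerboard microdilution in Tryptic Soy Broth, run like the MIC assay. Overnight TSB cultures were back-diluted to OD 0.01 and added 1:1 to the combined two-fold series of both agents, then incubated overnight at 37 °C. Growth/no-growth was called at <0.1 OD600. MICs alone were read on the same plates. FIC index came from the most synergistic well; three independent repeats, mean ± SD.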
row,SMILES,fold change (FC)
1,CCCCCCCCCCCCCCCCNC(=N)NCCCCN,>=4

# Test system: Acinetobacter baumannii
# Test: Antibacterial activity against Acinetobacter baumannii ATCC 17978 assessed as bacterial growth inhibition incubated for overnight by microbroth dilution method
# Assay type: functional
# Settings: not given
# In short: (§4)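 Broth microdilution in Tryptic Soy Broth. DMSO stocks were diluted in TSB as 2-fold series. Overnight TSB cultures were back-diluted to OD 0.01 and mixed 1:1 with compound. Incubation was overnight at 37 °C. MIC was the lowest concentration without visible growth (<0.1 OD600). DMSO vehicle was checked at equivalent concentrations.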
row,SMILES,MIC
1,CCCCCCCCCCCCCCCCNC(=N)NCCCCN,4 µg/mL

# Test system: Staphylococcus aureus
# Test: Antibacterial activity against methicillin resistant Staphylococcus aureus USA 300 assessed as bacterial growth inhibition incubated for overnight by microbroth dilution method
# Assay type: functional
# Settings: not given
# In short: (§5)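 Microbroth dilution in Tryptic Soy Broth. DMSO stocks were diluted in TSB as 2-fold series. Overnight TSB cultures were back-diluted to OD 0.01 and mixed 1:1 with compound. Incubation was overnight at 37 °C. MIC is the lowest concentration with no visible growth (<0.1 OD600). DMSO at equivalent concentrations was checked.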
row,SMILES,MIC
1,CCCCCCCCCCCCCCCCNC(=N)NCCCCN,2 µg/mL

# Test system: Pseudomonas aeruginosa
# Test: Synergistic antibacterial activity against Pseudomonas aeruginosa NCTC 13437 assessed as fold change in rifampicin MIC at <=0.25 times MIC incubated for overnight by microbroth dilution checkerboard assay relative to rifampicin alone
# Assay type: functional
# Settings: not given
# In short: as §3
row,SMILES,fold change (FC)
1,CCCCCCCCCCCCCCCCNC(=N)NCCCCN,0

# Test system: Klebsiella pneumoniae
# Test: Antibacterial activity against ESBL Klebsiella pneumoniae NCTC 13368 assessed as bacterial growth inhibition incubated for overnight by microbroth dilution method
# Settings: not given
row,SMILES,MIC
1,CCCCCCCCCCCCCCCCNC(=N)NCCCCN,> 128 µg/mL

# Test system: Enterococcus faecalis
# Test: Antibacterial activity against vancomycin resistant Enterococcus faecalis NCTC 12201 assessed as bacterial growth inhibition incubated for overnight by microbroth dilution method
# Assay type: functional
# Settings: not given
# In short: as §5
row,SMILES,MIC
1,CCCCCCCCCCCCCCCCNC(=N)NCCCCN,2 µg/mL

# Test system: Staphylococcus aureus
# Test: Antibacterial activity against methicillin resistant Staphylococcus aureus NCTC 13616 assessed as bacterial growth inhibition incubated for overnight by microbroth dilution method
# Assay type: functional
# Settings: not given
# In short: as §5
row,SMILES,MIC
1,CCCCCCCCCCCCCCCCNC(=N)NCCCCN,2 µg/mL

# Test system: Enterococcus faecalis
# Test: Antibacterial activity against vancomycin sensitive Enterococcus faecalis NCTC 775 assessed as bacterial growth inhibition incubated for overnight by microbroth dilution method
# Settings: not given
row,SMILES,MIC
1,CCCCCCCCCCCCCCCCNC(=N)NCCCCN,2 µg/mL

# Test system: Pseudomonas aeruginosa
# Test: Synergistic antibacterial activity against Pseudomonas aeruginosa NCTC 13437 assessed as rifampicin MIC at <=0.25 times MIC incubated for overnight by microbroth dilution checkerboard assay
# Assay type: functional
# Settings: not given
# In short: as §3
row,SMILES,MIC
1,CCCCCCCCCCCCCCCCNC(=N)NCCCCN,16 µg/mL

# Test system: Staphylococcus aureus
# Test: Antibacterial activity against methicillin sensitive Staphylococcus aureus ATCC 9144 assessed as bacterial growth inhibition incubated for overnight by microbroth dilution method
# Assay type: functional
# Settings: not given
# In short: as §5
row,SMILES,MIC
1,CCCCCCCCCCCCCCCCNC(=N)NCCCCN,2 µg/mL

# Test system: Acinetobacter baumannii
# Test: Synergistic antibacterial activity against Acinetobacter baumannii AYE assessed as fold change in rifampicin MIC at <=0.25 times MIC incubated for overnight by microbroth dilution checkerboard assay relative to rifampicin alone
# Assay type: functional
# Settings: not given
# In short: as §2
row,SMILES,fold change (FC)
1,CCCCCCCCCCCCCCCCNC(=N)NCCCCN,>=4

# Test system: Pseudomonas aeruginosa
# Test: Antibacterial activity against Pseudomonas aeruginosa PAO1 assessed as bacterial growth inhibition incubated for overnight by microbroth dilution method
# Assay type: functional
# Settings: not given
# In short: as §4
row,SMILES,MIC
1,CCCCCCCCCCCCCCCCNC(=N)NCCCCN,> 128 µg/mL

# Test system: Acinetobacter baumannii
# Test: Synergistic antibacterial activity against Acinetobacter baumannii ATCC 17978 assessed as fold change in rifampicin MIC at <=0.25 times MIC incubated for overnight by microbroth dilution checkerboard assay relative to rifampicin alone
# Assay type: functional
# Settings: not given
# In short: as §2
row,SMILES,fold change (FC)
1,CCCCCCCCCCCCCCCCNC(=N)NCCCCN,>=4

# Test system: Acinetobacter baumannii
# Test: Antibacterial activity against Acinetobacter baumannii AYE assessed as bacterial growth inhibition incubated for overnight by microbroth dilution method
# Assay type: functional
# Settings: not given
# In short: as §4
row,SMILES,MIC
1,CCCCCCCCCCCCCCCCNC(=N)NCCCCN,32 µg/mL

# Test system: Klebsiella pneumoniae
# Test: Antibacterial activity against Klebsiella pneumoniae M6 assessed as bacterial growth inhibition incubated for overnight by microbroth dilution method
# Settings: not given
row,SMILES,MIC
1,CCCCCCCCCCCCCCCCNC(=N)NCCCCN,8 µg/mL

# Test system: Staphylococcus aureus
# Test: Antibacterial activity against methicillin sensitive Staphylococcus aureus 1199B assessed as bacterial growth inhibition incubated for overnight by microbroth dilution method
# Assay type: functional
# Settings: not given
# In short: as §5
row,SMILES,MIC
1,CCCCCCCCCCCCCCCCNC(=N)NCCCCN,4 µg/mL

# Test system: Pseudomonas aeruginosa
# Test: Antibacterial activity against Pseudomonas aeruginosa NCTC 13437 assessed as bacterial growth inhibition incubated for overnight by microbroth dilution method
# Assay type: functional
# Settings: not given
# In short: as §4
row,SMILES,MIC
1,CCCCCCCCCCCCCCCCNC(=N)NCCCCN,> 128 µg/mL

# Test system: Enterococcus faecium
# Test: Antibacterial activity against vancomycin resistant Enterococcus faecium NCTC 12204 assessed as bacterial growth inhibition incubated for overnight by microbroth dilution method
# Assay type: functional
# Settings: not given
# In short: as §5
row,SMILES,MIC
1,CCCCCCCCCCCCCCCCNC(=N)NCCCCN,2 µg/mL

# Test system: Escherichia coli
# Test: Antibacterial activity against Escherichia coli NCTC 12923 assessed as bacterial growth inhibition incubated for overnight by microbroth dilution method
# Assay type: functional
# Settings: not given
# In short: as §4
row,SMILES,MIC
1,CCCCCCCCCCCCCCCCNC(=N)NCCCCN,32 µg/mL

# Test system: Acinetobacter baumannii
# Test: Synergistic antibacterial activity against Acinetobacter baumannii ATCC 17978 assessed as rifampicin MIC at <=0.25 times MIC incubated for overnight by microbroth dilution checkerboard assay
# Assay type: functional
# Settings: not given
# In short: as §2
row,SMILES,MIC
1,CCCCCCCCCCCCCCCCNC(=N)NCCCCN,0.25 µg/mL

# Test system: Pseudomonas aeruginosa
# Test: Synergistic antibacterial activity against Pseudomonas aeruginosa PAO1 assessed as rifampicin MIC at <=0.25 times MIC incubated for overnight by microbroth dilution checkerboard assay
# Assay type: functional
# Settings: not given
# In short: as §3
row,SMILES,MIC
1,CCCCCCCCCCCCCCCCNC(=N)NCCCCN,2 µg/mL

# Test system: Erythrocyte
# Test: Hemolytic activity in human Red blood cells at 512 microg/ml measured after 1 hrs by absorbance based assay
# Assay type: toxicity, cell-based
# Settings: dose 512 µg/ml
# In short: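 Titrations in PBS were incubated with freshly collected human red blood cells for 1 h at 37 °C. Controls were 0.1% Triton-X-100 (full lysis) and PBS alone (no lysis). After centrifugation, supernatant OD550 was read. % haemolysis = (AP−AB)/(AC−AB)×100. Data are means and standard error of three biological replicates.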
row,SMILES,Activity
1,CCCCCCCCCCCCCCCCNC(=N)NCCCCN,Toxic

# Test system: Acinetobacter baumannii
# Test: Synergistic antibacterial activity against Acinetobacter baumannii AYE assessed as rifampicin MIC at <=0.25 times MIC incubated for overnight by microbroth dilution checkerboard assay
# Assay type: functional
# Settings: not given
# In short: as §2
row,SMILES,MIC
1,CCCCCCCCCCCCCCCCNC(=N)NCCCCN,≤ 0.125 µg/mL

# Test system: Klebsiella pneumoniae
# Test: Synergistic antibacterial activity against Klebsiella pneumoniae NCTC 13368 assessed as fold change in rifampicin MIC at <=0.25 times MIC incubated for overnight by microbroth dilution checkerboard assay relative to rifampicin alone
# Assay type: functional
# Settings: not given
# In short: as §1
row,SMILES,fold change (FC)
1,CCCCCCCCCCCCCCCCNC(=N)NCCCCN,>=4
